According to ChEMBL document CHEMBL1671850, “Discovery of a benzo[e]pyrimido-[5,4-b][1,4]diazepin-6(11H)-one as a Potent and Selective Inhibitor of Big MAP Kinase 1” (ACS Med Chem Lett, 2011):

What was measured:
[1] = target: Mitogen-activated protein kinase 7 (Homo sapiens, UniProt Q13164); assay: Inhibition of EGF-induced BMK1 autophosphorylation in human HeLa cells by SDS-PAGE analysis; type: cell-based
[2] = tested on: Tyrosine-protein kinase ABL1 (Homo sapiens), P00519 [F317I]; assay: Binding affinity to ABL1 F317I mutant at 10 uM by immobilized ligand displacement assay
How it was run: (§1)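 Ambit KINOMEScan competition binding panel (402 kinases). Kinase displacement from an immobilized ligand is read relative to a DMSO control. Hits are kinases showing more than […] displacement. The text gives the test concentration as 10 μM.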

[3] = target: Myosin light chain kinase family member 4 (Homo sapiens) (UniProt Q86YV6); assay: Binding affinity to MYLK4 at 10 uM by immobilized ligand displacement assay; how it was run: as §1
[4] = target: Macrophage colony-stimulating factor 1 receptor (Homo sapiens) (UniProt P07333); assay: Binding affinity to c-FMS at 10 uM by immobilized ligand displacement assay; how it was run: as §1
Chain of Macrophage colony-stimulating factor 1 receptor (Homo sapiens) (P07333 whole entry): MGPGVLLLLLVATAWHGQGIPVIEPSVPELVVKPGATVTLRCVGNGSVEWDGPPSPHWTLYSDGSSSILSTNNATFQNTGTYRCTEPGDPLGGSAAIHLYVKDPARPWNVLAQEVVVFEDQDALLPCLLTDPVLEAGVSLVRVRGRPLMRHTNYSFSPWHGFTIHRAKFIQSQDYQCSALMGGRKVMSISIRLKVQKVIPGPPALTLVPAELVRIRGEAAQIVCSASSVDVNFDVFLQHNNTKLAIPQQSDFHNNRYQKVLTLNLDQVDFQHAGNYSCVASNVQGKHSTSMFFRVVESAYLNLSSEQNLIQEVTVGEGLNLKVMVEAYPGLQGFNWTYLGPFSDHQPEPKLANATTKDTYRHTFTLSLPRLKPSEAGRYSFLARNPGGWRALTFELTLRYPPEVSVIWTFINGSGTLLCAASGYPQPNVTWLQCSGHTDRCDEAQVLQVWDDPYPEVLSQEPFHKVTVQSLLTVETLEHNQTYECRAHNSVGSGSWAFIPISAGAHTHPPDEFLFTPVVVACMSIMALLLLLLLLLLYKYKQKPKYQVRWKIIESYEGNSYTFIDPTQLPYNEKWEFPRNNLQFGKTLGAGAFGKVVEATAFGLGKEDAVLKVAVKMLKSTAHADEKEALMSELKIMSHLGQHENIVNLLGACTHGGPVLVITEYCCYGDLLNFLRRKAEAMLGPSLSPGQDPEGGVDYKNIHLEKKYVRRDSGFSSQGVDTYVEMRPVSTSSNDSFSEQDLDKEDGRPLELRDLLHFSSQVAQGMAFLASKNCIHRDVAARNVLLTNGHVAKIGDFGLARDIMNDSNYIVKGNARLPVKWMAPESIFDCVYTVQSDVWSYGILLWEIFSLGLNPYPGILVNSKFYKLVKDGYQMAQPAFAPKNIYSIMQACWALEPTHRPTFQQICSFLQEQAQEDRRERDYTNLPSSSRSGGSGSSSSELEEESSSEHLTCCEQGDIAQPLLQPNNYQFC

[5] = tested on: Mast/stem cell growth factor receptor Kit (Homo sapiens), P10721 [L576P]; assay: Binding affinity to KIT L576P mutant at 10 uM by immobilized ligand displacement assay; how it was run: as §1
[6] = target: Protein-tyrosine kinase 6 (Homo sapiens) (UniProt Q13882); assay: Binding affinity to BRK at 10 uM by immobilized ligand displacement assay; how it was run: as §1
Chain of Protein-tyrosine kinase 6 (Homo sapiens) (Q13882 whole entry, looked up): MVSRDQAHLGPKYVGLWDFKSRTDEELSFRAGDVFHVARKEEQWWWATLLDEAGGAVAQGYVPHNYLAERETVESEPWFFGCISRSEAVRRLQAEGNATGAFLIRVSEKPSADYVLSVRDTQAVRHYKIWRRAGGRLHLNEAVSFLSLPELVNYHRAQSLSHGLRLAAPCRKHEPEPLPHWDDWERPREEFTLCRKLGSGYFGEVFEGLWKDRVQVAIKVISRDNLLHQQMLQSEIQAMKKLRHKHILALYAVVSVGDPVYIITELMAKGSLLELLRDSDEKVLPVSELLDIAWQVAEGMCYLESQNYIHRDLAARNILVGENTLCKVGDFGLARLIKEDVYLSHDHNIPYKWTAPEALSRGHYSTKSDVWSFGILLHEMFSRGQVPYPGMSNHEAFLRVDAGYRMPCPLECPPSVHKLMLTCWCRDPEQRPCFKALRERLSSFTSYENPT

[7] = target: Cyclin-G-associated kinase (Homo sapiens) (UniProt O14976); assay: Binding affinity to GAK at 10 uM by immobilized ligand displacement assay; how it was run: as §1
Chain of Cyclin-G-associated kinase (Homo sapiens) (O14976 whole entry): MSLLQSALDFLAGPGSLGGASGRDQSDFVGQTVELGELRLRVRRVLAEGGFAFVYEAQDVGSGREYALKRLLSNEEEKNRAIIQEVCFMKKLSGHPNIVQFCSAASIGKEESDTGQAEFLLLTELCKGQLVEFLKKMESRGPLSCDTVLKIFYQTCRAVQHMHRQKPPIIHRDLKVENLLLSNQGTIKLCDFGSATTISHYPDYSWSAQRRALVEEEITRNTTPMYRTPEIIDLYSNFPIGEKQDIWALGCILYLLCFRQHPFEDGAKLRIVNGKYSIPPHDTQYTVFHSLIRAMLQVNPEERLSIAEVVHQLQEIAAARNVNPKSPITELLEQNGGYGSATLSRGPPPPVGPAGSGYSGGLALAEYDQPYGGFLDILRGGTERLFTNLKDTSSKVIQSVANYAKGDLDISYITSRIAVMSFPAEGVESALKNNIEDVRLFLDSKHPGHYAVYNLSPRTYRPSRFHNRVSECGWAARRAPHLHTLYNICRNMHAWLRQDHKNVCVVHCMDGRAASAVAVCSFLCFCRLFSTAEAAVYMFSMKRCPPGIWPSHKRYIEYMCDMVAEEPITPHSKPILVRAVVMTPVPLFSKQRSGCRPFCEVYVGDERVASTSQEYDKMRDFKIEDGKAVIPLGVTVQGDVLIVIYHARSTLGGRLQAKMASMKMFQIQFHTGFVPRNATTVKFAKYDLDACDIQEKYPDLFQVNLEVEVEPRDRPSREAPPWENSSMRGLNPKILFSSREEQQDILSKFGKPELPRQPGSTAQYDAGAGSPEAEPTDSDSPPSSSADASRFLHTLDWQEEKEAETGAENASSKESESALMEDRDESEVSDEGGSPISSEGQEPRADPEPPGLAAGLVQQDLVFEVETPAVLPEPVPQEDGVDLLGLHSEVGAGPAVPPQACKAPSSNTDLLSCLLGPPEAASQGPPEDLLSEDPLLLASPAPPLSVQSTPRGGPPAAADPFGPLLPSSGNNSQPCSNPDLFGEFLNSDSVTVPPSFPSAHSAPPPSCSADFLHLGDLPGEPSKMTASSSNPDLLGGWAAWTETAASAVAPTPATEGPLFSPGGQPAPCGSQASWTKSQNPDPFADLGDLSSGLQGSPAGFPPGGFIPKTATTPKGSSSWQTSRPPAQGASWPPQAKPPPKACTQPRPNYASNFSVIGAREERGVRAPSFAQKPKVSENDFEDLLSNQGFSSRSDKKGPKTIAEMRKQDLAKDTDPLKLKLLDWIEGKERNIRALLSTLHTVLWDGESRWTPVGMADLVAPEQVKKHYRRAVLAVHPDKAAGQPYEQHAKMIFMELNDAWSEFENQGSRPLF

[8] = target: Non-receptor tyrosine-protein kinase TNK1 (Homo sapiens, UniProt Q13470); assay: Binding affinity to TNK1 by immobilized ligand displacement assay
Chain of Non-receptor tyrosine-protein kinase TNK1 (Q13470 whole entry): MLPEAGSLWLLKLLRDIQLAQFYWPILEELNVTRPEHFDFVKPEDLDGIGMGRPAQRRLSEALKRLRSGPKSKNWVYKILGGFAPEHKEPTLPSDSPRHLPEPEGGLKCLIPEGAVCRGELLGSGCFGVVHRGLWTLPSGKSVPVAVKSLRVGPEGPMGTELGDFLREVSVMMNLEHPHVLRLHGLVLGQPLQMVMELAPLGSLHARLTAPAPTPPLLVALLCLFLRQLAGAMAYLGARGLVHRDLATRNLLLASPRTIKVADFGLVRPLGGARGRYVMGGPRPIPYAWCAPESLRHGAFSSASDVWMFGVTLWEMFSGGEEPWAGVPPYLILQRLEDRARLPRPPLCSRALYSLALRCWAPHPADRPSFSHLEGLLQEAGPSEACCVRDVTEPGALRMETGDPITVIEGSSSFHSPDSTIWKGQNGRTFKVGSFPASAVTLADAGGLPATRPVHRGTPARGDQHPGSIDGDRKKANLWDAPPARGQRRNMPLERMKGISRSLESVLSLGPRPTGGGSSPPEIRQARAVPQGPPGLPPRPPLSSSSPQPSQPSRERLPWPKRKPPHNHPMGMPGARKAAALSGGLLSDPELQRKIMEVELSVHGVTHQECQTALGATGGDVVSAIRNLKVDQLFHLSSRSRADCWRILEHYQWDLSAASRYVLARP
How it was run: (§2)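 KINOMEscan-type competition binding: displacement of kinase from an immobilized ligand; Kd values determined for individual kinases.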

[9] = target: Serine/threonine-protein kinase DCLK2 (Homo sapiens, UniProt Q8N568); assay: Binding affinity to DCAMKL2 by immobilized ligand displacement assay; how it was run: as §2
[10] = target: Serine/threonine-protein kinase DCLK1 (Homo sapiens, UniProt O15075); assay: Binding affinity to DCAMKL1 by immobilized ligand displacement assay
Chain of Serine/threonine-protein kinase DCLK1 (O15075 whole entry): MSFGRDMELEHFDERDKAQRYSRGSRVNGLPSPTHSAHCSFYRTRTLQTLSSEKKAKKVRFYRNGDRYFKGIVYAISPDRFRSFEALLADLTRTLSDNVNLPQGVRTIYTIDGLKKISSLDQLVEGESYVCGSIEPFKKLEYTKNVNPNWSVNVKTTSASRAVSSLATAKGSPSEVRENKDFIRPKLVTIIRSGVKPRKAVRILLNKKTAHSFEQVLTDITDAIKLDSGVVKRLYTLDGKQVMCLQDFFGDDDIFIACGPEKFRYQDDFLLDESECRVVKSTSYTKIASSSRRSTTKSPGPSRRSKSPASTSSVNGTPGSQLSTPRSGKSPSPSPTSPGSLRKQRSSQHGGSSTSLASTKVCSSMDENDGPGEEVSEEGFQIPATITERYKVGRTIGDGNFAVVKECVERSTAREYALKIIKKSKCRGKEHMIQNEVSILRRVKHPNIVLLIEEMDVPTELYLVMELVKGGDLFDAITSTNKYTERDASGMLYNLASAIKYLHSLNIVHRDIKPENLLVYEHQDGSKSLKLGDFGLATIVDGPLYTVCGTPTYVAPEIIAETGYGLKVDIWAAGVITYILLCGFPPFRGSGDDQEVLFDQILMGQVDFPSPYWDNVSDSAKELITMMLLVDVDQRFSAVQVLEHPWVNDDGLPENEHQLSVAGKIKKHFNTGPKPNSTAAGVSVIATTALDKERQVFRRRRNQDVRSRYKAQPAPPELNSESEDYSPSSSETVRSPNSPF
How it was run: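 Dissociation constant (Kd) measured in the Ambit KINOMEScan competition binding format, which reads kinase displacement from an immobilized ligand.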

[11] = AUC (0 to infinity) in rat at 2 mg/kg, po; type: ADME, organism-based; design: time infinity, dose 2 mg/kg, route oral; conditions: plasma
How it was run: (§3)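 Single-dose pharmacokinetics: rats given 1 mg/kg intravenous or 2 mg/kg oral; mice given 1 mg/kg intravenous or 10 mg/kg oral. Plasma concentration profiles yield Tmax, Cmax, AUC0-∞, half-life, plasma clearance, Vss and oral bioavailability.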

[12] = Cmax in rat at 1 mg/kg, iv; type: ADME, organism-based; design: dose 1 mg/kg, route intravenous; conditions: in vivo; how it was run: as §3
[13] = Plasma clearance in rat at 1 mg/kg, iv; type: ADME, organism-based; design: dose 1 mg/kg, route intravenous; how it was run: as §3
[14] = Volume of distribution at steady state in rat at 1 mg/kg, iv; type: ADME, organism-based; design: dose 1 mg/kg, route intravenous; conditions: in vivo, read-out: Vdss; how it was run: as §3
Mus musculus = assay: Toxicity in human HeLa cells xenografted mouse assessed as tolerability at 50 mg/kg ip bid for 28 days; type: organism-based; design: dose 50 mg/kg, route intraperitoneal; conditions: in vivo
How it was run: (§4)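 HeLa cell xenograft in mice; tumor-bearing animals injected intraperitoneally with 50 mg/kg or vehicle solution twice daily for 28 days; tumor growth compared against vehicle.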

[15] = Tmax in rat at 1 mg/kg, iv; type: ADME, organism-based; design: dose 1 mg/kg, route intravenous; conditions: in vivo; how it was run: as §3
[16] = Half life in rat at 1 mg/kg, iv; type: ADME, organism-based; design: dose 1 mg/kg, route intravenous; conditions: in vivo; how it was run: as §3
[17] = Plasma clearance in rat at 2 mg/kg, po; type: ADME, organism-based; design: dose 2 mg/kg, route oral; how it was run: as §3
[18] = Tmax in rat at 2 mg/kg, po; type: ADME, organism-based; design: dose 2 mg/kg, route oral; conditions: in vivo; how it was run: as §3
HeLa = assay: Antitumor activity against human HeLa cells xenografted in mouse assessed as inhibition of tumor growth at 50 mg/kg, ip bid for 28 days; type: functional; conditions: route intraperitoneal; how it was run: as §4
Rattus norvegicus = assay: Half life in rat at 2 mg/kg, po; type: ADME, organism-based; design: dose 2 mg/kg, route oral; conditions: in vivo; how it was run: as §3
[19] = Cmax in rat at 2 mg/kg, po; type: ADME, organism-based; design: dose 2 mg/kg, route oral; conditions: in vivo; how it was run: as §3
[20] = Oral bioavailability in rat at 2 mg/kg; type: ADME, organism-based; conditions: in vivo; how it was run: as §3
[21] = AUC (0 to infinity) in rat at 1 mg/kg, iv; type: ADME, organism-based; design: time infinity, dose 1 mg/kg, route intravenous; conditions: plasma; how it was run: as §3
[22] = Oral bioavailability in mouse at 10 mg/kg; type: ADME, organism-based; conditions: in vivo; how it was run: as §3
[23] = Plasma clearance in mouse at 1 mg/kg, iv; type: ADME, organism-based; design: dose 1 mg/kg, route intravenous; how it was run: as §3
AU565 = assay: Antiproliferative activity against human AU565 cells after 72 hrs; type: functional, cell-based; conditions: AU565, 72 h
[24] = Volume of distribution at steady state in mouse at 1 mg/kg, iv; type: ADME, organism-based; design: dose 1 mg/kg, route intravenous; conditions: in vivo, read-out: Vdss; how it was run: as §3
MCF7 = assay: Antiproliferative activity against human MCF7 cells after 72 hrs; type: functional, cell-based; conditions: MCF7, 72 h
PC-3 = assay: Antiproliferative activity against human PC3 cells after 72 hrs; type: functional, cell-based; conditions: PC-3, 72 h
NCI-H1299 = assay: Antiproliferative activity against human NCI-H1299 cells after 72 hrs; type: functional, cell-based; conditions: NCI-H1299, 72 h
BPH-1 = assay: Antiproliferative activity against human BPH1 cells after 72 hrs; type: functional, cell-based; conditions: BPH-1, 72 h
[25] = Cmax in mouse at 10 mg/kg, po; type: ADME, organism-based; design: dose 10 mg/kg, route oral; conditions: in vivo; how it was run: as §3
[26] = Tmax in mouse at 10 mg/kg, po; type: ADME, organism-based; design: dose 10 mg/kg, route oral; conditions: in vivo; how it was run: as §3
[27] = Half life in mouse at 1 mg/kg, iv; type: ADME, organism-based; design: dose 1 mg/kg, route intravenous; conditions: in vivo; how it was run: as §3
[28] = AUC (0 to infinity) in mouse at 10 mg/kg, po; type: ADME, organism-based; design: time infinity, dose 10 mg/kg, route oral; conditions: plasma; how it was run: as §3
SK-N-AS = assay: Antiproliferative activity against human SK-N-AS cells after 72 hrs; type: functional, cell-based
NCI-H522 = assay: Antiproliferative activity against human NCI-H522 cells after 72 hrs; type: functional, cell-based; conditions: NCI-H522, 72 h
[29] = AUC (0 to infinity) in mouse at 1 mg/kg, iv; type: ADME, organism-based; design: time infinity, dose 1 mg/kg, route intravenous; conditions: plasma; how it was run: as §3

Chain of Mitogen-activated protein kinase 7 (Q13164 whole entry): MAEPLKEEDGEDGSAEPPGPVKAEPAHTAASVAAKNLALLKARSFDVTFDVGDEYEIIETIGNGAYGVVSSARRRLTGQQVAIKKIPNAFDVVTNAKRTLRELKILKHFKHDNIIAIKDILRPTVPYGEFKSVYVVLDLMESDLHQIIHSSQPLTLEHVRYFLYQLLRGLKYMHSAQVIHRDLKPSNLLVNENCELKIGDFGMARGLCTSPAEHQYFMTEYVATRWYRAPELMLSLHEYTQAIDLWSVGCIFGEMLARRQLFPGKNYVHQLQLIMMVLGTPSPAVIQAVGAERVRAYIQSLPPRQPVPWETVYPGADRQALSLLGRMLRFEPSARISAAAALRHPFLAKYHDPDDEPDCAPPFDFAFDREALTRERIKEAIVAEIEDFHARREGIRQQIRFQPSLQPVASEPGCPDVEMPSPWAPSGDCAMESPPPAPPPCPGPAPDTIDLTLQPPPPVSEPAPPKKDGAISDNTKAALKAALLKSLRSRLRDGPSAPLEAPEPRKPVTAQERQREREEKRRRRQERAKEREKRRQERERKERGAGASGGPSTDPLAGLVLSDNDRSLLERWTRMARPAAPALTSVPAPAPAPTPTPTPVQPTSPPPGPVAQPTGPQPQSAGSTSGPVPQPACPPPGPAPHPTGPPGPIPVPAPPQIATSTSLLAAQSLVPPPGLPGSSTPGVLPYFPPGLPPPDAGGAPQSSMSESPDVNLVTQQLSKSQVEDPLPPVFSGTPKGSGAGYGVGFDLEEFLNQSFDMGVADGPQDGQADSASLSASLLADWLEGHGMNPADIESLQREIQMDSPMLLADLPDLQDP

COc1cc(N2CCN(C)CC2)ccc1Nc1ncc2c(n1)N(C(C)C)c1ccccc1C(=O)N2C
IC50 [1]: 230 nM

COc1cc(N2CCN(C)CC2)ccc1Nc1ncc2c(n1)N(C)c1ccccc1C(=O)N2
inhibition [2]: > 90%
inhibition [3]: > 90%
inhibition [4]: > 90%
inhibition [5]: > 90%
inhibition [6]: > 90%
inhibition [7]: > 90%

COc1cc(N2CCN(C)CC2)ccc1Nc1ncc2c(n1)N(C)c1ccc(Cl)cc1C(=O)N2C
IC50 [1]: 1240 nM

COc1cc(N2CCNCC2)ccc1Nc1ncc2c(n1)N(C)c1ccccc1C(=O)N2C
IC50 [1]: 230 nM

COc1cc(C(=O)NC2CCN(C)CC2)ccc1Nc1ncc2c(n1)N(C)c1ccccc1C(=O)N2C
IC50 [1]: 320 nM

COc1cc(N2CCN(C)CC2)ccc1Nc1ncc2c(n1)N(C)c1ccccc1C(=O)N2C
Kd [8]: 29 nM
Kd [9]: 10 nM
Kd [10]: 1.2 nM

CN1C(=O)c2ccccc2N(C)c2nc(Nc3ccc(S(N)(=O)=O)cc3)ncc21
IC50 [1]: 310 nM

COc1cc(C(=O)NCCN(C)C)ccc1Nc1ncc2c(n1)N(C)c1ccccc1C(=O)N2C
IC50 [1]: 240 nM

Cc1cc(N2CCN(C)CC2)ccc1Nc1ncc2c(n1)N(C)c1ccccc1C(=O)N2C
IC50 [1]: 280 nM

CCOc1cc(N2CCC(O)CC2)ccc1Nc1ncc2c(n1)N(C)c1ccccc1C(=O)N2C
AUC(0-inf) [11]: 903 ng·h/mL
Cmax [12]: 439 ng/mL
clearance [13]: 25.5 mL/min/kg
Vd [14]: 3.4 L/kg
Activity (Mus musculus): Non-toxic
Tmax [15]: 4.8 min
half-life [16]: 120 min
CL/F [17]: 37 mL/min/kg
Tmax [18]: 30 min
inhibition in vivo at 50 mg/kg (HeLa): 95%
t1/2 (Rattus norvegicus): 3.4 h
Cmax [19]: 247 ng/mL
bioavailability [20]: 68.6%
AUC(0-inf) [21]: 658 ng·h/mL

COc1cc(N2CCOCC2)ccc1Nc1ncc2c(n1)N(C)c1ccccc1C(=O)N2C
IC50 [1]: 260 nM

COc1cc(N2CCN(C)CC2)ccc1Nc1ncc2c(n1)N(C)c1ccc(C)cc1C(=O)N2C
IC50 [1]: 3100 nM

COc1cc(C2CCN(C)CC2)ccc1Nc1ncc2c(n1)N(C)c1ccccc1C(=O)N2C
IC50 [1]: 260 nM

COc1cc(C(=O)N2CCC(N3CCCC3)CC2)ccc1Nc1ncc2c(n1)N(C)c1ccccc1C(=O)N2C
bioavailability [22]: 86.6%
clearance [23]: 18.4 mL/min/kg
EC50 (AU565): > 10 µM
Vd [24]: 5.36 L/kg
IC50 [1]: 130 nM
EC50 (MCF7): > 10 µM
EC50 (PC-3): 3.6 µM
EC50 (NCI-H1299): 4.2 µM
EC50 (BPH-1): 1600 nM
Cmax [25]: 1290 ng/mL
Tmax [26]: 2 h
half-life [27]: 157 min
AUC(0-inf) [28]: 7870 ng·h/mL
EC50 (SK-N-AS): 4.4 µM
EC50 (NCI-H522): 950 nM
AUC(0-inf) [29]: 907 ng·h/mL

CCN1c2ccccc2C(=O)N(C)c2cnc(Nc3ccc(N4CCN(C)CC4)cc3OC)nc21
IC50 [1]: 200 nM

COc1cc(N2CCN(C)CC2)ccc1Nc1ncc2c(n1)N(C)c1cc(F)ccc1C(=O)N2C
IC50 [1]: 1320 nM

COc1cc(N2CCN(C)CC2)ccc1Nc1ncc2c(n1)N(C1CCCC1)c1ccccc1C(=O)N2C
IC50 [1]: 200 nM

COc1cc(N2CCN(C)CC2)ccc1Nc1ncc2c(n1)N(C)c1cc(Cl)ccc1C(=O)N2C
IC50 [1]: 11400 nM

COc1cc(N2CCC(O)CC2)ccc1Nc1ncc2c(n1)N(C)c1ccccc1C(=O)N2C
IC50 [1]: 240 nM
